{
  "source": "paper PMC2801054",
  "about": "(Analytical biochemistry, 2009)",
  "key": {"[1]": {"molecular_target": "T1, endometase (matrilysin 2, MMP-26) (Homo sapiens, UniProt Q9NRE1)", "T1 sequence (Q9NRE1 90-261)": "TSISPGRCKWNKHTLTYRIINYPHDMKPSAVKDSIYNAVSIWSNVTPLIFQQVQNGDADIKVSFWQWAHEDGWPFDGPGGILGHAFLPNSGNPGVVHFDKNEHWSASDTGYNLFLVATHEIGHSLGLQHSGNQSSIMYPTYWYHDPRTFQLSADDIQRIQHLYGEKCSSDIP", "experiment": "active-site titration, fluorogenic peptide hydrolysis, Morrison fit", "type": "biochemical", "settings": "50 mM HEPES pH 7.5, 0.2 M NaCl, 10 mM CaCl2, 0.01 % Brij-35, 25 °C, 20 min preincubation"}, "[2]": {"molecular_target": "T1, endometase (matrilysin 2, MMP-26)", "experiment": "fluorogenic peptide hydrolysis", "type": "biochemical", "procedure,_shortened": "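MMP-26 was refolded from urea-solubilized insoluble protein by dialysis and was partially auto-activated. Active enzyme concentration was set by GM6001 titration. Final conditions were 1 nM active enzyme, 1 μM Mca-PLGLDpa-AR-NH₂, and test compound at 0.001–9 mM in 50 mM HEPES pH 7.5, 0.2 M NaCl, 10 mM CaCl₂ at 25 °C. Fluorescence was read at ex 328/em 393 nm, with maximum signal set as 100% activity.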"}},
  "data": [
    {"smiles": "CNC(=O)[C@H](Cc1c[nH]c2ccccc12)NC(=O)[C@@H](CC(=O)NO)CC(C)C", "note": "[GM6001]", "values": [
      {"measurement": "active-site titration, fluorogenic peptide hydrolysis, Morrison fit", "setting": "[1]", "value": "Titration of active MMP-26 with GM6001, a potent and broad-spectrum MMP inhibitor"}
    ]},
    {"smiles": "CCCCCCCCCCCCOS(=O)(=O)O", "note": "[SDS]", "values": [
      {"measurement": "IC50", "setting": "[2]", "value": 110, "unit": "µM"}
    ]},
    {"smiles": "CCCCCCCCCCCCCC[N+](C)(C)C", "note": "[TTAB]", "values": [
      {"measurement": "IC50", "setting": "[2]", "value": 79, "unit": "µM"}
    ]}
  ]
}
